From ChEMBL document CHEMBL4257584, “Sterol 14α-Demethylase Structure-Based Optimization of Drug Candidates for Human Infections with the Protozoan Trypanosomatidae” (J Med Chem, 2018)
Active and inactive are the calls of the source. The rule behind the calls is not given here.

Key:
[1] = target: Putative lanosterol 14-alpha-demethylase (Leishmania infantum) (UniProt A2TEF2); experiment: Inhibition of Leishmania infantum CYP51 expressed in Escherichia coli using [3-3H]-obtusifoliol as substrate after 60 mins by LC-MS analysis
Putative lanosterol 14-alpha-demethylase (Leishmania infantum), sequence (A2TEF2 1-480): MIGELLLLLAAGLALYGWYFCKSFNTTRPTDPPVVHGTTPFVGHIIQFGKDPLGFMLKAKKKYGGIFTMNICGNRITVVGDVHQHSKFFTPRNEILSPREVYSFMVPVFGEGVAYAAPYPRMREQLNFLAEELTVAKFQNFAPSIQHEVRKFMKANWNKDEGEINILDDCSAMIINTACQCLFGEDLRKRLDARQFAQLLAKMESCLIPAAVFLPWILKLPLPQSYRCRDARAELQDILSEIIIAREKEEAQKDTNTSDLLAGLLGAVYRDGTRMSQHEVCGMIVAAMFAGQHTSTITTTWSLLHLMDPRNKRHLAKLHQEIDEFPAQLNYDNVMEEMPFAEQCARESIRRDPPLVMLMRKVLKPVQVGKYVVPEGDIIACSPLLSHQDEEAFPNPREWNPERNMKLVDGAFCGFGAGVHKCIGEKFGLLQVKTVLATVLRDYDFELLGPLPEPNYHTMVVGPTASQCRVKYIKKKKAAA
In short: (§1)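 Reconstituted reaction: 1 μM purified CYP51, 2 μM T. brucei NADPH-P450 reductase, 100 μM dilauroylphosphatidylcholine, isocitrate dehydrogenase/isocitrate regeneration, 50 mM K phosphate pH 7.2, 10% glycerol. [3-3H]sterol substrate at 50 μM final (eburicol for T. cruzi; obtusifoliol for T. brucei and L. infantum) with inhibitor at 1.1 μM final. Preincubate 60 s at 37 °C, start with 100 μM NADPH, run 60 min, EtOAc extraction. Gives % inhibition of 14α-demethylation, triplicate, mean ± SD.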

[2] = Drug uptake in BALB/c mouse liver at 25 mg/kg, po via gavage measured after 4 hrs post dose by […]; assay type: ADME, organism-based; conditions: read-out: Drug uptake
In short: (§2)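 BALB/c mice get a single oral gavage dose of 25 mg/kg; tissues are collected 4 h post-dose. About 100 mg tissue is diluted 5-fold in PBS and homogenized. Homogenate is extracted as for plasma (ketoconazole internal standard, acetonitrile extraction) and quantified by HPLC-UV at 291 nm, 0.1 μM detection limit, n=2.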

[3] = Drug uptake in BALB/c mouse blood at 25 mg/kg, po via gavage measured after 4 hrs post dose by […]; assay type: ADME, organism-based; conditions: read-out: Drug uptake; in short: as §2
[4] = Drug uptake in BALB/c mouse heart at 25 mg/kg, po via gavage measured after 4 hrs post dose by […]; assay type: ADME, organism-based; conditions: read-out: Drug uptake; in short: as §2
[5] = target: Sterol 14-alpha demethylase (Trypanosoma cruzi (strain CL Brener)) (UniProt Q7Z1V1); experiment: Inhibition of Trypanosoma cruzi Y CYP51 expressed in Escherichia coli using [3-3H]-eburicol as substrate after 60 mins by LC-MS analysis; in short: as §1
Sterol 14-alpha demethylase (Trypanosoma cruzi (strain CL Brener)), sequence (Q7Z1V1 whole entry, looked up): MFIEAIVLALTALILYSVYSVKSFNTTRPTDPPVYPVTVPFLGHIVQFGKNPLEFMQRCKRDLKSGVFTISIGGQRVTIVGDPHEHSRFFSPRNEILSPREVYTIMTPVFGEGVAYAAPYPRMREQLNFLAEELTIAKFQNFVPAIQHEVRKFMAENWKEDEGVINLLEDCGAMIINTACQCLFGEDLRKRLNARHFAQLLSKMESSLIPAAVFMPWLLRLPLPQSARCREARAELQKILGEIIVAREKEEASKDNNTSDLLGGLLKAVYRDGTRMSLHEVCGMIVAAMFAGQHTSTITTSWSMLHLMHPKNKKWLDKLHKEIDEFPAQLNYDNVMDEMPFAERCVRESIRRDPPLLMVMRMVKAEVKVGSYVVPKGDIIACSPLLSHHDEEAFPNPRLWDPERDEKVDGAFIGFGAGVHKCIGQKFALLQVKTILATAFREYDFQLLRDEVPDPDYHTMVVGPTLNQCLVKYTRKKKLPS

[6] = Plasma concentration in BALB/c mouse assessed as time until the compound becomes undetectable at 25 mg/kg, po via gavage […]; assay type: ADME, organism-based; conditions: in vivo
In short: (§3)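 Single oral gavage dose of 25 mg/kg in BALB/c mice; blood sampled at 1, 2, 4, 6, 10, 16, 24 h. Plasma is diluted in PBS with ketoconazole internal standard, extracted with 80% acetonitrile, dried and redissolved. Analysed by reversed-phase HPLC with UV at 291/250 nm, 0.1 μM detection limit. Lifetime is time until undetectable.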

[7] = tested on: Trypanosoma cruzi; experiment: Antiparasitic activity against GFP-expressing Trypanosoma cruzi Y amastigote formss infected in cardiomyocytes assessed as reduction in rate of parasite multiplication within infected cardiomyocytes measured at 72 hrs post infection by fluorescence microscopy; assay type: functional, organism-based
In short: (§4)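 GFP-expressing trypomastigotes (Tulahuen or Y strain) infect cardiomyocyte monolayers at 10 parasites per cell, in DMEM + 10% FBS. Unbound parasites are washed off. At 24 h of infection, inhibitors at 0.5–25 nM in DMSO/DMEM are added and cultured 48 h. Read-out is at 72 h post-infection as GFP fluorescence (RFU) after PBS wash; microscopy uses paraformaldehyde fixation, DAPI and phalloidin stain. Triplicate.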

[8] = target: Lanosterol 14-alpha-demethylase (Trypanosoma brucei brucei (strain 927/4 GUTat10.1)) (UniProt Q385E8); experiment: Inhibition of Trypanosoma brucei […] CYP51 expressed in Escherichia coli using [3-3H]-obtusifoliol as substrate after 60 mins by LC-MS analysis; in short: as §1
Lanosterol 14-alpha-demethylase (Trypanosoma brucei brucei (strain 927/4 GUTat10.1)), sequence (Q385E8 1-481): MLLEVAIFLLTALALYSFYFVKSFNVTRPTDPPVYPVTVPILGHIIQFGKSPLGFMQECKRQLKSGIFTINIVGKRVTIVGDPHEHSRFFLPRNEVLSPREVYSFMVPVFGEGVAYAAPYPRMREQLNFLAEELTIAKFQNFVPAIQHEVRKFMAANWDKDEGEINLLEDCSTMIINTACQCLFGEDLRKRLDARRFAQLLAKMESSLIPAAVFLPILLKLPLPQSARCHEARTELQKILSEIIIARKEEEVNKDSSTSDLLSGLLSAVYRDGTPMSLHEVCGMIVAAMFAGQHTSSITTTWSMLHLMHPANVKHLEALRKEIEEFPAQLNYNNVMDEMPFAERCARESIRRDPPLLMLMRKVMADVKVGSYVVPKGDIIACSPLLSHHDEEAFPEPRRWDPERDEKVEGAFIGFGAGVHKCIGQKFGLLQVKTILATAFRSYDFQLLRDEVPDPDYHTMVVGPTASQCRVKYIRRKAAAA

[9] = tested on: Mus musculus; experiment: Toxicity in Swiss Webster mouse assessed as effect on heart weight at 200 mg/kg, po administered as single dose measured after 48 hrs; assay type: organism-based; conditions: in vivo
In short: (§5)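 Swiss Webster mice (21–23 g, n=3) get a single oral 200 mg/kg dose, given as in the PK study. They are inspected for toxic and sub-toxic signs per OECD guidelines (behaviour, motility, neurological state, skin, fur), and body weight is tracked 0–48 h. At 48 h, mice are euthanized and organ weights are normalized to body weight. Blood is taken for haematology and plasma biochemistry.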

[10] = tested on: Mus musculus; experiment: Toxicity in Swiss Webster mouse assessed as effect on fur profile at 200 mg/kg, po administered as single dose measured after 48 hrs; assay type: organism-based; conditions: in vivo; in short: as §5
[11] = Drug uptake in BALB/c mouse brain at 25 mg/kg, po via gavage measured after 4 hrs post dose by […]; assay type: ADME, organism-based; conditions: read-out: Drug uptake; in short: as §2
[12] = tested on: Mus musculus; experiment: Toxicity in Swiss Webster mouse assessed as effect on skin at 200 mg/kg, po administered as single dose measured after 48 hrs; assay type: organism-based; conditions: in vivo; in short: as §5
[13] = tested on: Mus musculus; experiment: Toxicity in Swiss Webster mouse assessed as effect on neurological conditions at 200 mg/kg, po administered as single dose measured after 48 hrs; assay type: organism-based; conditions: in vivo; in short: as §5
[14] = tested on: Mus musculus; experiment: Toxicity in Swiss Webster mouse at 200 mg/kg, po administered as single dose measured after 48 hrs measured at 48 hrs post dose; assay type: organism-based; conditions: in vivo; in short: as §5
[15] = tested on: Mus musculus; experiment: Toxicity in Swiss Webster mouse assessed as effect on liver weight at 200 mg/kg, po administered as single dose measured after 48 hrs; assay type: organism-based; conditions: in vivo; in short: as §5
[16] = Drug uptake in BALB/c mouse lungs at 25 mg/kg, po via gavage measured after 4 hrs post dose by […]; assay type: ADME, organism-based, Lung; conditions: read-out: Drug uptake; in short: as §2
[17] = tested on: Trypanosoma cruzi; experiment: Antiparasitic activity against GFP-expressing Trypanosoma cruzi Tulahuen amastigote formss infected in cardiomyocytes assessed as reduction in rate of parasite multiplication within infected cardiomyocytes measured at 72 hrs post infection by fluorescence microscopy; assay type: functional, organism-based; in short: as §4
[18] = tested on: Mus musculus; experiment: Toxicity in Swiss Webster mouse assessed as effect on lung weight at 200 mg/kg, po administered as single dose measured after 48 hrs; assay type: organism-based; conditions: in vivo; in short: as §5
[19] = target: Putative lanosterol 14-alpha-demethylase (Leishmania infantum, UniProt A2TEF2); experiment: Binding affinity to Leishmania infantum CYP51 expressed in Escherichia coli
Putative lanosterol 14-alpha-demethylase, sequence (A2TEF2 whole entry): as the sequence (A2TEF2 1-480) above
In short: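 Purified E. coli-expressed L. infantum CYP51 at 0.5 μM is titrated with ligand at 0.1–1 μM in 5 cm path cuvettes. Difference-spectrum absorbance change Δ(A430−A411) is plotted against ligand concentration. Apparent Kd comes from a Morrison (quadratic) tight-binding fit by nonlinear regression.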

[20] = tested on: Mus musculus; experiment: Toxicity in Swiss Webster mouse assessed as effect on spleen weight at 200 mg/kg, po administered as single dose measured after 48 hrs; assay type: organism-based; conditions: in vivo; in short: as §5
[21] = tested on: Mus musculus; experiment: Toxicity in Swiss Webster mouse assessed as effect on body weight at 200 mg/kg, po administered as single dose measured after 48 hrs; assay type: organism-based; conditions: in vivo; in short: as §5
[22] = tested on: Mus musculus; experiment: Toxicity in Swiss Webster mouse assessed as effect on animal behavior at 200 mg/kg, po administered as single dose measured after 48 hrs; assay type: organism-based; conditions: in vivo; in short: as §5
[23] = Drug uptake in BALB/c mouse spleen at 25 mg/kg, po via gavage measured after 4 hrs post dose by […]; assay type: ADME, organism-based; conditions: read-out: Drug uptake; in short: as §2
[24] = Intrinsic clearance in CD1 mouse liver microsomes at 1 uM preincubated for 5 mins followed by NADPH addition and measured after 45 mins by LC/MS/MS analysis; assay type: ADME, microsome; conditions: read-out: CLH
[25] = tested on: Mus musculus; experiment: Toxicity in Swiss Webster mouse assessed as effect on motility at 200 mg/kg, po administered as single dose measured after 48 hrs; assay type: organism-based; conditions: in vivo; in short: as §5
[26] = tested on: Mus musculus; experiment: Toxicity in Swiss Webster mouse assessed as alteration in body to organ ratio at 200 mg/kg, po administered as single dose measured after 48 hrs; assay type: organism-based; conditions: in vivo; in short: as §5
[27] = Hepatic clearance in CD1 mouse liver microsomes at 1 uM preincubated for 5 mins followed by NADPH addition and measured after 45 mins by LC/MS/MS analysis; assay type: ADME, microsome
[28] = target: Sterol 14-alpha demethylase (Trypanosoma cruzi (strain CL Brener), UniProt Q7Z1V1); experiment: Binding affinity to Trypanosoma cruzi Y CYP51A expressed in Escherichia coli
Sterol 14-alpha demethylase, sequence (Q7Z1V1 whole entry): as the sequence (Q7Z1V1 whole entry, looked up) above
In short: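 Recombinant CYP51A from Y strain T. cruzi, expressed in E. coli and purified, titrated spectrally at 0.5 μM P450 in 5 cm path cuvettes with ligand over 0.1–1 μM. Type of absorbance change in difference spectra Δ(A430-A411) plotted against ligand concentration. Apparent Kd obtained by fitting to the Morrison quadratic tight-binding equation by nonlinear regression.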

[29] = tested on: Mus musculus; experiment: Toxicity in Swiss Webster mouse assessed as effect on biochemical plasma parameters at 200 mg/kg, po administered as single dose measured after 48 hrs; assay type: organism-based; conditions: in vivo; in short: as §5
[30] = Maximum plasma concentration in BALB/c mouse at 25 mg/kg, po via gavage by […]; assay type: ADME, organism-based; parameters: dose 25 mg/kg, route oral; in short: as §3
[31] = tested on: Mus musculus; experiment: Toxicity in Swiss Webster mouse assessed as effect on kidney weight at 200 mg/kg, po administered as single dose measured after 48 hrs; assay type: organism-based; conditions: in vivo; in short: as §5

SMILES: O=C(N[C@@H](Cn1ccnc1)c1ccc(Cl)cc1Cl)c1ccc(-c2nnc(-c3ccc(F)c(F)c3)o2)cc1
- inhibition [1]: Active
- concentration at 4 h [2]: 38 µM
- concentration at 4 h [3]: 36 µM
- concentration at 4 h [4]: 36 µM
- inhibition [5]: Active
- Time [6]: 16 h
- EC50 [7]: 3 nM
- inhibition [8]: Active
- Activity [9]: Non-Toxic
- Activity [10]: Non-Toxic
- concentration at 4 h [11]: 8 µM
- Activity [12]: Non-Toxic
- Activity [13]: Non-Toxic
- NOAEL [14]: > 200 mg/kg
- Activity [15]: Non-Toxic
- concentration at 4 h [16]: 46 µM
- EC50 [17]: 1.6 nM
- Activity [18]: Non-Toxic
- Kd [19]: 1.7 nM
- Activity [20]: Non-Toxic
- Activity [21]: Non-Toxic
- Activity [22]: Non-Toxic
- concentration at 4 h [23]: 28 µM
- CLint scaled at 1 µM [24]: 55.8 mL/min/kg
- Activity [25]: Non-Toxic
- Activity [26]: Non-Toxic
- CLhep predicted at 1 µM [27]: 34.5 mL/min/kg
- Kd [28]: 4.2 nM
- Activity [29]: Non-Toxic
- Cmax [30]: 38 µM
- Activity [31]: Non-Toxic
